HUVEC prolif 384 – human endothelial cell proliferation inhibition; HUVEC proliferation, CellTiter-Glo luminescence, 72 h; active compounds read low; viability, % at 10 µM (by protocol); hit rate 1.1% among 86,000; AID 648;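 active = viability at or below 30%; inactive = viability above 30%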;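 also: 100% = median luminescence of DMSO-only cell control wells on each plate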
HCT116 bCat-KO – beta-catenin-lacking colon tumor cell growth suppression; viability, % at 10 µM; AID 818; hit rate 1.5% among 140,000; HCT116 beta-catenin knockout viability, CellTiter-Glo, 60 h; active compounds read low;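 active = viability at or under a set limit, the compound median less 4 SD, cut at about 6% in these data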;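 also: 0% = Hyamine 1622 control at 20 µM and 100% = untreated cell control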
HCT116 PTEN-null – PTEN-deleted cell growth suppression | HCT116 PTEN-null viability, CellTiter-Glo, 60 h; active compounds read low | viability, % at 10 µM | hit rate 1.2% among 140,000 | AID 827;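 active = viability at or below a set limit, 4 SD under the median of all tested compounds, cut at about 3.7% in these data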;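 also: PTEN knockout HCT116 line with beta catenin targeted HCT116 as companion control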
Fibroblast inh – blocks proliferation of human lung fibroblasts | LL 47 human lung fibroblast viability, ATP luminescence; active compounds read low | viability, % at 10 µM | hit rate 1.1% among 85,000 | AID 719;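 active = viability at or below 50% in the single dose screen; inactive = viability above 50%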;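 also: compound exposure lasted 72 h before the ATP readout; 100% = median luminescence of untreated cell-only wells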
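test system = LL 47 human lung fibroblasts | amount = 1,150 fibroblasts seeded per well | medium = 15% FBS in IMEM | times = overnight cell rest, 72 h compound treatment at 37 °C | measured by = CellTiter-Glo luminescence measuring cellular ATP | read-out = viability percentage against median untreated-cell control | benchmarks = cell-only wells, no compound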
H69AR inhibit – growth inhibitors of human H69AR lung tumor cells | H69AR lung tumor viability, ATP luminescence, 72 h; active compounds read low | viability, % at 10 µM | hit rate 6% among 85,000;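 active = viability at or below 40%; inactive = viability above 40%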;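 also: multidrug resistant small cell line overexpressing MRP-1 efflux transporter; 100% = mean luminescence of untreated control wells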
The depositor's hits bear a star; . = no result given. Only a selection was taken, and hits are over-represented in it overall.

SMILES | HUVEC prolif 384 | HCT116 bCat-KO | HCT116 PTEN-null | Fibroblast inh | H69AR inhibit
Clc1ccc(C2=C3CCCCn4c(-c5ccccc5)c[n+](c43)C2)cc1 | 18* | 6 | 5 | 42* | 36*
CCCCOn1c(C)c(C(=O)OCC)c2c3nonc3ccc21 | 95 | . | . | 94 | 60
CCOC(=O)c1csc(NC(=O)CSc2nnnn2-c2ccc(OC)cc2)n1 | . | 78 | 79 | . | .
Cc1ccc(-c2nnc(SCC(=O)N3CCOCC3)nc2-c2ccc(C)cc2)cc1 | 98 | 49 | 59 | 98 | 19*
O=c1cc(CN2CCN(C/C=C/c3ccccc3)CC2)c2cc(O)c(-c3ccccc3)cc2o1 | . | 59 | 57 | . | .
N#Cc1nc(-c2ccc(OCc3ccccc3)cc2)oc1N1CCC(C(N)=O)CC1 | 29* | 92 | 102 | 80 | 37*
CCOc1ccc(Oc2c(/C=N/NC(=O)C3CC3)c(C)nn2-c2ccccc2)cc1 | . | 102 | 83 | . | .
O=C(c1ccc2snnc2c1)N1CCCCC1 | 93 | 100 | 105 | 104 | 100
N/C(=N\OC(=O)/C=C/c1ccccc1)c1ccccc1 | 83 | 93 | 99 | 105 | 39*
OC(CNCCc1ccc(C(F)(F)F)cc1)COc1cccc2ccccc12 (stereo not drawn) | . | 1.7* | 1.7* | . | .
CN(C)c1ccccc1C(=O)c1ccccc1N(C)C | 59 | 19 | 19 | 59 | 14*
O=C(CSc1nnc(-c2cccs2)n1Cc1ccco1)Nc1ccc2c(c1)OCO2 | 94 | 98 | 95 | 102 | 108
CN(C)c1ccc(-c2nnn(CC(=O)Nc3ccccc3N3CCOCC3)n2)cc1 | 94 | 79 | 71 | 95 | 65
CCCCC(=O)Nc1ccc(C(=O)Nc2ccc(S(=O)(=O)N3CCCC3)cc2)cc1 | 93 | 89 | 94 | 42* | 63
CC1CCN(S(=O)(=O)c2ccc3c(c2)c(=O)c(C(=O)NCc2ccccc2Cl)cn3C)CC1 | . | 95 | 92 | . | .
CCN1CCCC1CNC(=O)C1CCN(Cc2nc(-c3cccc(Br)c3)oc2C)CC1 (stereo not drawn) | 18* | 4.7* | 6 | 29* | 52
Cc1ccc(S(=O)(=O)c2c(C)nn(C(C)(C)C)c2OC(=O)c2ccc(Br)o2)cc1 | 13* | 96 | 87 | 102 | 37*
COc1ccc(C(c2sc3ncnn3c2O)N2CC(C)OC(C)C2)cc1OC (stereo not drawn) | 29* | 96 | 99 | 88 | 97
Cc1nn(-c2ccccc2)c2c1C1(C(=O)N3c4c(cccc41)C(C)CC3(C)C)C(C#N)=C(N)O2 (stereo not drawn) | 77 | 81 | 77 | 100 | 39*
CCCN(CCC)S(=O)(=O)c1ccc(C(=O)Nc2nnc(CSC)o2)cc1 | 61 | 36 | 24 | 84 | 32*
CNS(=O)(=O)c1ccc(NC(=O)c2ccccn2)cc1 | . | 107 | 104 | . | .
Cc1ccc(-c2nnc(-c3ccc(NC(=O)Cc4cccs4)cc3)o2)cc1 | . | 1.2* | 1.4* | . | .
Nc1ccc(C(=O)n2c3ccccc3c3ccccc32)cc1 | 45 | 13 | 15 | 50* | 19*
Cc1ccc(C)c(NC(=O)Cc2csc(-c3ccccc3)n2)c1 | . | 78 | 86 | . | .
NC(=O)c1cnn2c(C(F)(F)F)cc(-c3ccc(F)cc3)nc12 | 91 | 81 | 95 | 90 | 58
SMILES | HUVEC prolif 384 | HCT116 bCat-KO | HCT116 PTEN-null | Fibroblast inh | H69AR inhibit
CCOc1ccc(-c2[nH]ncc2-c2csc(C)n2)c(O)c1 | . | 82 | 70 | . | .
CC(C)c1nnc(NC(=O)c2c(O)c3cccc4c3n(c2=O)CC4)s1 | 86 | . | . | 96 | 28*
O=C(Nc1nc(-c2ccccc2)cs1)C1COc2ccccc2O1 (stereo not drawn) | 94 | 81 | 81 | 111 | 97
CN(CC(=O)Nc1nccs1)S(=O)(=O)c1ccc(F)cc1 | 104 | 99 | 102 | 102 | 95
O=C(Nc1cccnc1)c1cccnc1 | 99 | 97 | 94 | 95 | 45
O=C(CC(SCCO)c1ccc2c(c1)OCO2)c1ccco1 (stereo not drawn) | 85 | 107 | 95 | 87 | 16*
COC(=O)Nc1nc2ccc(C(=O)c3ccccc3)cc2[nH]1 | 37 | . | . | 50 | 33*
COC(=O)[C@@]1(Cc2ccc(OC)cc2)[C@@H]2C(=CC(=O)[C@H]2CC(=O)C(=O)N2CCCC2)CN1C(=O)c1ccccc1 | . | 1.9* | 2.0* | . | .
O=C1N/C(=C\c2ccccc2)c2ccccc21 | 43 | 43 | 39 | 75 | 24*
CCCCCCc1cc2cc(C(=O)Nc3ccc(OC)cc3)c(=O)oc2cc1O | . | 66 | 57 | . | .
COc1cc(/C=N/Nc2nnc3c(n2)[nH]c2ccccc23)ccc1O | . | 94 | 104 | . | .
CCOC(=O)C1CCCN(c2c(Nc3cccc(C)c3)c(=O)c2=O)C1 (stereo not drawn) | 99 | 97 | 98 | 94 | 84
CCN(NC(=O)C(O)(c1ccccc1)c1ccccc1)C(=O)c1ccccc1 | . | 87 | 93 | . | .
COc1ccc(-c2nnc(SCCc3ccccc3)n2N)cc1 | 100 | 96 | 109 | 46* | 96
O=[N+]([O-])c1ccc2nnn(O)c2c1 | . | 88 | 86 | . | .
CCCc1nnc(SCC(=O)N2CCCC(C)C2)n1CC1CCCO1 (stereo not drawn) | 92 | 102 | 102 | 94 | 82
NC(N)=N/N=C/c1ccc(OCc2ccccc2Cl)cc1 | . | 0.9* | 0.9* | . | .
Cc1ccc(-c2nnc(SCC(=O)Nc3sc(C)c(C)c3C#N)n2C)cc1 | 83 | 82 | 94 | 97 | 83
c1ccc(CCN2CCN(c3ncnc4c3cnn4-c3ccccc3)CC2)cc1 | 60 | 86 | 80 | 98 | 34*
Cc1sc2nc(CN3CCCCC3)nc(Cl)c2c1C | . | 5.4* | 5 | . | .
NS(=O)(=O)c1ccc(N2N=C(c3ccccc3)CC2c2cccc(F)c2)cc1 (stereo not drawn) | . | 63 | 55 | . | .
Cc1noc(C)c1C(=O)OC(C)C(=O)Nc1ccc(S(=O)(=O)NC(C)C)cc1 (stereo not drawn) | . | 103 | 97 | . | .
CCn1cc(CNC(=O)/C=C/c2ccc([N+](=O)[O-])cc2)cn1 | . | 87 | 91 | . | .
O=C(NNC(=O)C(c1ccccc1)c1ccccc1)c1ccccn1 | . | 4.8* | 6 | . | .
Cc1ccccc1Cn1ccc(NC(=O)c2nn(C)cc2[N+](=O)[O-])n1 | . | 3.8* | 2.1* | . | .
SMILES | HUVEC prolif 384 | HCT116 bCat-KO | HCT116 PTEN-null | Fibroblast inh | H69AR inhibit
COc1cc(CNC(C)(C)CO)cc(Br)c1OCc1ccc(Cl)cc1Cl | . | 1.3* | 1.6* | . | .
Cc1ccc(NC2=C(Cl)C(=O)OC2OC(=O)c2ccco2)cc1 (stereo not drawn) | 65 | 86 | 91 | 92 | 33*
O=C(Nc1ccccc1)Nc1ccc2snnc2c1 | 53 | 52 | 66 | 101 | 13*
CCOc1cc(CNCCc2ccc(S(N)(=O)=O)cc2)cc(Cl)c1OCc1ccccc1 | . | 1.5* | 1.9* | . | .
Oc1ccc(Br)cc1-c1cc(-c2ccc(Cl)cc2)n[nH]1 | 8.1* | 3.7* | 3.3* | 39* | 54
CCOC(=O)c1ccc(NC(=O)c2c(C)[nH]c(C(=O)OCC)c2C)cc1 | 96 | 81 | 99 | 49* | 75
